Each block holds one compound with its values, some of them ahead of it. Activity calls are given as the source filed them. The calls are words filed in the database; no cut-off is given here.
Columns and labels:
Rattus norvegicus [1] = assay: Tested for in vivo inhibition of galactitol accumulation in the sciatic nerve of galactose-fed rats at the dose of 24 (mg/kg/day); NS=Not significant; assay type: functional, organism-based
Outline: (§1)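 Rats were given a 20% galactose diet for 4 days, with the test compound administered in the diet. Sciatic nerve galactitol accumulation was measured, and activity is given as % inhibition at the stated daily dose (mg/kg/day). Values are mean ± SEM, n = 6 animals; p < 0.01 unless indicated. NS means no significant inhibition of polyol accumulation.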

Rattus norvegicus [2] = assay: Tested for in vivo inhibition of galactitol accumulation in the lens of galactose-fed rats at the dose of 24 (mg/kg/day); NS=Not significant; assay type: functional, organism-based; conditions: Lens of camera-type eye
[3] = target: Aldo-keto reductase family 1 member B1 (Bos taurus) (UniProt P16116); assay: Inhibition of aldose reductase activity in partially purified bovine lens preparation at 4*10 e-8 M
Rattus norvegicus [4] = assay: Tested for in vivo inhibition of galactitol accumulation in the lens of galactose-fed rats at the dose of 54 (mg/kg/day); NS=Not significant; assay type: functional, organism-based; conditions: Lens of camera-type eye
Rattus norvegicus [5] = assay: tTested for in vivo inhibition of galactitol accumulation in the sciatic nerve of galactose-fed rats at the dose of 54 (mg/kg/day); NS=Not significant; assay type: functional, organism-based
Outline: (§2)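 Rats fed a 20% galactose diet for 4 days, with test compound given in the diet at the stated daily dose (mg/kg/day). Read-out is inhibition of galactitol (polyol) accumulation in sciatic nerve. Values are % inhibition, mean ± SEM of six animals; p < 0.01 unless marked (some p < 0.05). NS = no significant inhibition of polyol accumulation. Tolrestat was the reference standard.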

Rattus norvegicus [6] = assay: Tested for in vivo inhibition of galactitol accumulation in the lens of galactose-fed rats at the dose of 10.8 (mg/kg/day); assay type: functional, Lens of camera-type eye
[7] = target: Aldo-keto reductase family 1 member B1 (Bos taurus) (UniProt P16116); assay: Inhibition of aldose reductase activity in partially purified bovine lens preparation at 10e-5 M
Outline: (§3)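 Partially purified bovine lens aldose reductase. Reduction of DL-glyceraldehyde substrate followed spectrophotometrically. Activity expressed as average inhibition at the tested concentrations, 1×10^-5, 1×10^-6, 1×10^-7 and 4×10^-6 M as printed; IC50 in M where given.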

Rattus norvegicus [8] = assay: Tested for in vivo inhibition of galactitol accumulation in the sciatic nerve of galactose-fed rats at the dose of 10.8 (mg/kg/day); assay type: functional; outline: as §1
Rattus norvegicus [9] = assay: Tested for in vivo inhibition of galactitol accumulation in the lens of galactose-fed rats at the dose of 0.9 (mg/kg/day); NS=Not significant; assay type: functional, organism-based; conditions: Lens of camera-type eye
[10] = target: Aldo-keto reductase family 1 member B1 (Bos taurus) (UniProt P16116); assay: Compound was tested in vitro for inhibition of aldose reductase activity in partially purified bovine lens preparation at 10e-5 M; Not significant; NS=Not significant; outline: as §3
Rattus norvegicus [11] = assay: Tested for in vivo inhibition of galactitol accumulation in the sciatic nerve of galactose-fed rats at the dose of 47 (mg/kg/day); NS=Not significant; assay type: functional, organism-based; outline: as §1
Rattus norvegicus [12] = assay: Tested for in vivo inhibition of galactitol accumulation in the sciatic nerve of galactose-fed rats at the dose of 1.1 (mg/kg/day); NS=Not significant
Rattus norvegicus [13] = assay: Tested for in vivo inhibition of galactitol accumulation in the sciatic nerve of galactose-fed rats at the dose of 26.2 (mg/kg/day); NS=Not significant; assay type: functional, organism-based; outline: as §1
Rattus norvegicus [14] = assay: Tested for in vivo inhibition of galactitol accumulation in the lens of galactose-fed rats at the dose of 47.9 (mg/kg/day); assay type: functional, Lens of camera-type eye
Rattus norvegicus [15] = assay: Tested for in vivo inhibition of galactitol accumulation in the sciatic nerve of galactose-fed rats at the dose of 47.9 (mg/kg/day); assay type: functional; outline: as §1
Rattus norvegicus [16] = assay: Tested for in vivo inhibition of galactitol accumulation in the sciatic nerve of galactose-fed rats at the dose of 55.4 (mg/kg/day); NS=Not significant; assay type: functional, organism-based; outline: as §2
Rattus norvegicus [17] = assay: Tested for in vivo inhibition of galactitol accumulation in the lens of galactose-fed rats at the dose of 55.4 (mg/kg/day); NS=Not significant; assay type: functional, organism-based; conditions: Lens of camera-type eye
Outline: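 Galactosemic rats were fed 20% galactose for 4 days, with the compound mixed into the diet. […] galactitol accumulation was measured, and activity is given as % inhibition at the stated daily dose (mg/kg/day). Values are mean ± SEM of six animals; p < 0.01 unless indicated. NS means no significant inhibition of polyol accumulation.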

Rattus norvegicus [18] = assay: Tested for in vivo inhibition of galactitol accumulation in the lens of galactose-fed rats at the dose of 25.0 (mg/kg/day); NS=Not significant; assay type: functional, organism-based; conditions: Lens of camera-type eye
Rattus norvegicus [19] = assay: Tested for in vivo inhibition of galactitol accumulation in the sciatic nerve of galactose-fed rats. at the dose of 25.0 (mg/kg/day); NS=Not significant; assay type: functional, organism-based; outline: as §2
Rattus norvegicus [20] = assay: Tested for in vivo inhibition of galactitol accumulation in the lens of galactose-fed rats at the dose of 22 (mg/kg/day); NS=Not significant; assay type: functional, organism-based; conditions: Lens of camera-type eye
Rattus norvegicus [21] = assay: Tested for in vivo inhibition of galactitol accumulation in the sciatic nerve of galactose-fed rats at the dose of 22 (mg/kg/day); NS=Not significant; assay type: functional, organism-based; outline: as §1
Rattus norvegicus [22] = assay: Tested for in vivo inhibition of galactitol accumulation in the sciatic nerve of galactose-fed rats at the dose of 10.0 (mg/kg/day); NS=Not significant; assay type: functional, organism-based; outline: as §1
Rattus norvegicus [23] = assay: Tested for in vivo inhibition of galactitol accumulation in the sciatic nerve of galactose-fed rats at the dose of 4.7 (mg/kg/day); assay type: functional; outline: as §1
Rattus norvegicus [24] = assay: Tested for in vivo inhibition of galactitol accumulation in the lens of galactose-fed rats at the dose of 48 (mg/kg/day); assay type: functional, Lens of camera-type eye
Rattus norvegicus [25] = assay: Tested for in vivo inhibition of galactitol accumulation in the lens of galactose-fed rats at the dose of 4.7 (mg/kg/day); NS=Not significant; assay type: functional, organism-based; conditions: Lens of camera-type eye
Rattus norvegicus [26] = assay: Tested for in vivo inhibition of galactitol accumulation in the sciatic nerve of galactose-fed rats at the dose of 48 (mg/kg/day); assay type: functional; outline: as §2

inhibition [3]: 62%
SMILES: O=C(O)CC1C(=O)N(Cc2nc3cc(C(F)(F)F)ccc3s2)C(=O)c2ccc(F)cc21 (stereo not drawn)
inhibition (Rattus norvegicus [1]): inactive
inhibition (Rattus norvegicus [2]): inactive

SMILES: O=C1CC2(N1)C(=O)N(Cc1ccc(Br)cc1F)C(=O)c1ccc(F)cc12 (stereo not drawn)
inhibition (Rattus norvegicus [4]): inactive
inhibition (Rattus norvegicus [5]): inactive

inhibition [7]: inactive
SMILES: CC(C)=NN1C(=O)CC2(C(=O)N(Cc3ccc(Br)cc3F)C(=O)c3ccccc32)C1=O (stereo not drawn)
Inhibition (Rattus norvegicus [6]): 30%
Inhibition (Rattus norvegicus [8]): 82%
inhibition (Rattus norvegicus [9]): inactive

inhibition [10]: inactive
SMILES: CN1C(=O)CC2(C(=O)N(Cc3ccc(Br)cc3F)C(=O)c3ccc(F)cc32)C(=O)N1C (stereo not drawn)
inhibition (Rattus norvegicus [11]): inactive

inhibition [7]: inactive
SMILES: CCN1C(=O)CC2(C(=O)N(C)C(=O)c3ccc(Cl)cc32)C1=O (stereo not drawn)
inhibition (Rattus norvegicus [12]): inactive

inhibition [7]: 60%
SMILES: O=C(O)CN1C(=O)CC2(C1=O)C(=O)N(Cc1ccc(Br)cc1F)C(=O)c1ccc(F)cc12 (stereo not drawn)
inhibition (Rattus norvegicus [13]): inactive

inhibition [7]: 51%
SMILES: COC(=O)NC(=O)CC1C(=O)N(C)C(=O)c2ccc(C(F)(F)F)cc21 (stereo not drawn)
Inhibition (Rattus norvegicus [14]): 26%
Inhibition (Rattus norvegicus [15]): 52%

inhibition [7]: inactive
SMILES: O=C1c2ccccc2C2(CC(=O)N(NS(=O)(=O)C(F)(F)F)C2=O)C(=O)N1Cc1ccc(Br)cc1F (stereo not drawn)
inhibition (Rattus norvegicus [16]): inactive
inhibition (Rattus norvegicus [17]): inactive

inhibition [3]: 57%
SMILES: O=C(O)CC1C(=O)N(Cc2ccc(Br)cc2F)C(=O)c2ccc(Cl)cc21 (stereo not drawn)
inhibition (Rattus norvegicus [18]): inactive
inhibition (Rattus norvegicus [19]): inactive

SMILES: COc1c(CC(=O)O)c2ccccc2c(=O)n1Cc1ccc(Br)cc1F
inhibition (Rattus norvegicus [20]): inactive
inhibition (Rattus norvegicus [21]): inactive

inhibition [7]: inactive
SMILES: O=C1CC2(C(=O)N1CC(F)(F)F)C(=O)N(Cc1ccc(Br)cc1F)C(=O)c1ccccc12 (stereo not drawn)
inhibition (Rattus norvegicus [22]): inactive

inhibition [7]: inactive
SMILES: O=C1c2ccccc2C2(CC(=O)N(N=C3CCCC3)C2=O)C(=O)N1Cc1ccc(Br)cc1F (stereo not drawn)
Inhibition (Rattus norvegicus [23]): 86%
Inhibition (Rattus norvegicus [24]): 76%
inhibition (Rattus norvegicus [25]): inactive
Inhibition (Rattus norvegicus [26]): 82%
